According to publication PMC10319625 (PNAS Nexus, 2023):
Like-named read-outs stand apart in the source and are kept apart here.

Assays:
[1] = tested on: liver and kidney of KSN/Slc nude mice; experiment: Histopathological analysis of liver and kidney, tumor-free mice; assay type: in vivo, mouse; conditions: 10 days treatment
Procedure, shortened: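 Tumor-free KSN/Slc nude mice received saline, test compound or cisplatin for 10 days on the xenograft regimen. Liver and kidney sections were HE-stained for histopathology. Glomerulus area was measured (mean ± SD, n = 15 sections from 3 mice) and compared by one-way ANOVA with Tukey's test.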

SAS cells [2] = experiment: Annexin V/PI staining; assay type: cell-based, human; conditions: 5 µM cAQ-mBen or 50 µM CDDP, 24 h
Procedure, shortened: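 SAS cells were exposed for 24 h to 5 µM test compound or to 50 µM cisplatin (positive control), then stained with annexin V-FITC and propidium iodide. Positive cells are expressed as % of total cell number per field. Values are mean ± SD of total apoptotic cells (n = 5), compared by one-way ANOVA with Tukey's test.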

[3] = assay type: in vivo, mouse; conditions: day 10 of treatment, versus negative control
Ca9-22 = experiment: Cell proliferation assay; assay type: cell-based, human; conditions: Ca9-22, 48 h
[4] = Mouse xenograft model, body weight; assay type: in vivo; conditions: 3 µmol/kg cAQ-mBen or 30 µmol/kg CDDP, every 2 days for 5 times
Procedure, shortened: (§1)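 SAS cells were inoculated subcutaneously into KSN/Slc nude mice. From day 7 after inoculation (day 0), mice received saline, 3 µmol/kg test compound or 30 µmol/kg cisplatin intraperitoneally every 2 days, 5 times. Tumor volume and body weight were recorded at set points to day 10 (n = 9 control and test, n = 8 cisplatin). Statistics: two-way ANOVA with Tukey's test.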

HeLa = experiment: Cell proliferation assay; assay type: cell-based, human; conditions: 48 h
SAS = experiment: Cell proliferation assay; assay type: cell-based, human; conditions: 48 h
[5] = tested on: primary mouse bone marrow cells (BMCs); experiment: Cell proliferation assay; assay type: cell-based; conditions: BMC (normal cells), 48 h
[6] = tested on: SAS cells xenograft tumors in KSN/Slc nude mice; experiment: Mouse xenograft model, tumor volume; assay type: in vivo; conditions: 3 µmol/kg cAQ-mBen or 30 µmol/kg CDDP, peritoneally every 2 days for 5 times
Procedure, shortened: as §1

SAS cells [7] = experiment: Western blot analysis of caspase-3 and PARP-1 cleavages; assay type: cell-based, human; conditions: 5 µM cAQ-mBen or 50 µM CDDP, 12 or 24 h
PANC-1 and MIA PaCa-2 = conditions: human pancreatic cancer cell lines, cited from earlier work

## N.N.[Cl][Pt][Cl] [CDDP, cis-diamminedichloroplatinum(II)]
[1]
  cell arrangement and size of the glomerulus in the kidney: significant condensation of the glomerulus area
SAS cells [2]
  Anx Alone(%), cells positive for annexin V, % of total cell count, Mean: 24.0%
  PI (%), cells positive for PI signal, % of total cell count, Mean: 18.5%
[3]
  physiological indices of serum (BUN, UA, AST, ALT, CRE, and γ-GTP levels): substantial increase
Ca9-22
  IC50: 27.7 µM
[4]
  body weight of mice: considerably reduced
HeLa
  IC50: 0.5 µM
SAS
  IC50: 4.3 µM
[5]
  IC50: 1.3 µM
[6]
  increase in the tumor volume: significantly suppressed
SAS cells [7]
  digestion of PARP-1 and caspase-3: observed in a time-dependent manner

## O=C1c2cc(-c3ccc(CN4CCCC4)cc3)c3c4c(cc(NCCN5CCCC5)c(c24)C(=O)N1CCCN1CCOCC1)C(=O)N(CCCN1CCOCC1)C3=O [SOP1812]
PANC-1 and MIA PaCa-2; after 24 h
  expression of hTERT: remained downregulated

## O=C1c2ccc3c4c(c(NCCN5CCCC5)cc(c24)C(=O)N1CCCN1CCOCC1)C(=O)N(CCCN1CCOCC1)C3=O [CM03]
PANC-1 and MIA PaCa-2; after 6 h
  expression of hTERT: remained downregulated
